Measured values reported in ChEMBL document CHEMBL3112482, “Nonclassical antifolates, part 5. Benzodiazepine analogs as a new class of DHFR inhibitors: synthesis, antitumor testing and molecular modeling study” (Eur J Med Chem, 2014).

How the values were obtained:
Format in all cases: functional
U-251 = assay: Growth inhibition of human U251 cells at 10 uM after 48 hrs; settings: U-251, 48 h, read-out: GI
Method in brief: (§1)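 NCI 60-cell-line disease-oriented human tumor panel, single-dose primary screen at 10 µM. Data given as mean-graph percent growth of treated cells, reported as percent growth inhibition (GI %).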

[1] = Cytotoxicity against human non-small cell lung cancer cells at 10 uM after 48 hrs; settings: Cancer cell lines; for CC50: read-out: LC50 (the source's name)
Method in brief: (§2)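 Single-dose primary screen in the NCI 60 human tumour cell line panel, run at the NCI facility. The panel covers nine subpanels: leukaemia, non-small cell lung, colon, CNS, melanoma, ovarian, renal, prostate and breast. Read-out was percent growth of treated cells, shown as a mean graph and reported as percent growth inhibition.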

[2] = Growth inhibition of human RXF393 cells at 10 uM after 48 hrs; settings: RXF 393, 48 h, read-out: GI; method in brief: as §2
DU-145 = assay: Growth inhibition of human DU145 cells at 10 uM after 48 hrs; settings: DU-145, 48 h, read-out: GI; method in brief: as §2
[3] = Cytotoxicity against human breast cancer cells at 10 uM after 48 hrs; settings: Cancer cell lines; method in brief: as §2
UACC-62 = assay: Growth inhibition of human UACC62 cells at 10 uM after 48 hrs; settings: UACC-62, 48 h, read-out: GI; method in brief: as §1
SN12C = assay: Growth inhibition of human SN12C cells at 10 uM after 48 hrs; settings: read-out: GI; method in brief: as §1
[4] = Growth inhibition of human HOP92 cells at 10 uM after 48 hrs; settings: HOP-92, 48 h, read-out: GI; method in brief: as §2
Malme-3M = assay: Growth inhibition of human MALME-3M cells at 10 uM after 48 hrs; settings: read-out: GI; method in brief: as §2
SF-295 = assay: Growth inhibition of human SF295 cells at 10 uM after 48 hrs; settings: SF-295, 48 h, read-out: GI; method in brief: as §1
[5] = Cytotoxicity against human melanoma cells at 10 uM after 48 hrs; settings: Melanoma cell; for CC50: read-out: LC50 (the source's name); method in brief: as §2
IGROV-1 = assay: Growth inhibition of human IGROV1 cells at 10 uM after 48 hrs; settings: IGROV-1, 48 h, read-out: GI; method in brief: as §2
MDA-MB-468 = assay: Growth inhibition of human MDA-MB-468 cells at 10 uM after 48 hrs; settings: MDA-MB-468, 48 h, read-out: GI; method in brief: as §2
ACHN = assay: Growth inhibition of human ACHN cells at 10 uM after 48 hrs; settings: read-out: GI; method in brief: as §2
NCI-H522 = assay: Growth inhibition of human NCI-H522 cells at 10 uM after 48 hrs; settings: NCI-H522, 48 h, read-out: GI; method in brief: as §2
KM12 = assay: Growth inhibition of human KM12 cells at 10 uM after 48 hrs; settings: KM12, 48 h, read-out: GI; method in brief: as §2
HL-60(TB) = assay: Growth inhibition of human HL-60(TB) cells at 10 uM after 48 hrs; settings: HL-60, 48 h, read-out: GI
Method in brief: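 NCI 60-cell-line human tumour panel covering nine subpanels (leukaemia, non-small cell lung, colon, CNS, melanoma, ovarian, renal, prostate, breast), run at the NCI facility. Primary screen tested a single dose of each compound. Read-out was percent growth of treated cells versus untreated cells, reported from the mean graph as percentage growth inhibition.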

A498 = assay: Growth inhibition of human A498 cells at 10 uM after 48 hrs; settings: A498, 48 h, read-out: GI; method in brief: as §2
M14 = assay: Growth inhibition of human M14 cells at 10 uM after 48 hrs; settings: M14, 48 h, read-out: GI; method in brief: as §2
HCT-15 = assay: Growth inhibition of human HCT15 cells at 10 uM after 48 hrs; settings: HCT-15, 48 h, read-out: GI; method in brief: as §2
HOP-62 = assay: Growth inhibition of human HOP62 cells at 10 uM after 48 hrs; settings: HOP-62, 48 h, read-out: GI; method in brief: as §2
COLO 205 = assay: Growth inhibition of human COLO205 cells at 10 uM after 48 hrs; settings: COLO 205, 48 h, read-out: GI; method in brief: as §2
[6] = Cytotoxicity against human leukemia cells at 10 uM after 48 hrs; settings: Leukemia cell
SK-MEL-5 = assay: Growth inhibition of human SK-MEL-5 cells at 10 uM after 48 hrs; settings: SK-MEL-5, 48 h, read-out: GI; method in brief: as §1
[7] = Cytotoxicity against human colon cancer cells at 10 uM after 48 hrs; settings: Cancer cell lines; for CC50: read-out: LC50 (the source's name); method in brief: as §2
RPMI-8226 = assay: Growth inhibition of human RPMI8226 cells at 10 uM after 48 hrs; settings: RPMI-8226, 48 h, read-out: GI; method in brief: as §2
LOX IMVI = assay: Growth inhibition of human LOXIMVI cells at 10 uM after 48 hrs; settings: read-out: GI; method in brief: as §2
HCT-116 = assay: Growth inhibition of human HCT116 cells at 10 uM after 48 hrs; settings: HCT-116, 48 h, read-out: GI; method in brief: as §2

| SMILES | inhibition of growth at 10 µM (U-251) [%] | inhibition of growth at 10 µM [2] [%] | inhibition of growth at 10 µM (DU-145) [%] | inhibition of growth at 10 µM (UACC-62) [%] | inhibition of growth at 10 µM (SN12C) [%] | inhibition of growth at 10 µM [4] [%] | inhibition of growth at 10 µM (Malme-3M) [%] | inhibition of growth at 10 µM (SF-295) [%] | inhibition of growth at 10 µM (IGROV-1) [%] | inhibition of growth at 10 µM (MDA-MB-468) [%] | inhibition of growth at 10 µM (ACHN) [%] | inhibition of growth at 10 µM (NCI-H522) [%] | inhibition of growth at 10 µM (KM12) [%] | inhibition of growth at 10 µM (HL-60(TB)) [%] | inhibition of growth at 10 µM (A498) [%] | inhibition of growth at 10 µM (M14) [%] | inhibition of growth at 10 µM (HCT-15) [%] | inhibition of growth at 10 µM (HOP-62) [%] | inhibition of growth at 10 µM (COLO 205) [%] | inhibition of growth at 10 µM (SK-MEL-5) [%] | other results |
| --- | --- | --- | --- | --- | --- | --- | --- | --- | --- | --- | --- | --- | --- | --- | --- | --- | --- | --- | --- | --- | --- |
| Clc1ccc(/C=C2\CCCC3=C(c4ccc(Cl)cc4)Nc4ccccc4N=C32)cc1 | 79.2 | 34.7 | < 30 | < 30 | < 30 | 39.4 | < 30 | < 30 | < 30 | 40 | < 30 | 80.1 | 82.7 | < 30 | 32.8 | 70.9 | 36.4 | < 30 | 31.9 | < 30 | GI50 [1]: 9 µM; TGI [1]: 35.2 µM; CC50 [1]: 81.3 µM; GI50 [3]: 4.6 µM; LC50 (concentration killing 50% of cells) [3]: 88.1 µM; TGI [3]: 58.2 µM; GI50 [5]: 9.5 µM; TGI [5]: 24.3 µM; CC50 [5]: 64.2 µM; GI50 [6]: 4.1 µM; LC50 [6]: > 100 µM; TGI [6]: 49.4 µM; GI50 [7]: 2.4 µM; TGI [7]: 6.4 µM; CC50 [7]: 38.8 µM |
| Nc1nc2c(c(-c3ccc(Cl)cc3)n1)CCC/C2=C\c1ccc(Cl)cc1 | 86.1 | 65.5 | < 30 | < 30 | < 30 | < 30 | < 30 | 32.5 | < 30 | 37.8 | < 30 | 81 | 97.7 | 35.2 | 45.3 | 89 | 41.7 | < 30 | < 30 | < 30 | GI50 [1]: 15.2 µM; TGI [1]: 55.7 µM; CC50 [1]: 88.6 µM; GI50 [3]: 23.6 µM; LC50 (concentration killing 50% of cells) [3]: 92.2 µM; TGI [3]: 70.9 µM; GI50 [5]: 15.4 µM; TGI [5]: 36.5 µM; CC50 [5]: 80 µM; GI50 [6]: 7.8 µM; LC50 [6]: > 100 µM; TGI [6]: 61.1 µM; GI50 [7]: 4 µM; TGI [7]: 12.5 µM; CC50 [7]: 51.3 µM |
| COc1ccc(/C=C2\CCCc3c2nc(N)nc3-c2ccc(OC)cc2)cc1 | < 30 | < 30 | < 30 | 32.1 | < 30 | 31.4 | < 30 | < 30 | < 30 |  | < 30 | < 30 | < 30 | 32.2 | < 30 | < 30 | < 30 | < 30 | < 30 | 43.8 | inhibition of growth at 10 µM (RPMI-8226): 42.3%; inhibition of growth at 10 µM (LOX IMVI): < 30%; inhibition of growth at 10 µM (HCT-116): < 30% |
| Cc1nc2c(c(-c3ccc(Cl)cc3)n1)CCC/C2=C\c1ccc(Cl)cc1 | 44 | < 30 | < 30 | < 30 | < 30 | < 30 | < 30 | < 30 | < 30 | < 30 | < 30 | < 30 | 62 | < 30 | < 30 | 34.7 | < 30 | < 30 | < 30 | < 30 | inhibition of growth at 10 µM (LOX IMVI): 63.2% |
| Nc1nc2c(c(-c3ccc(Br)cc3)n1)CCC/C2=C\c1ccc(Br)cc1 | 65.2 | < 30 | < 30 | < 30 | < 30 | < 30 | < 30 | < 30 | < 30 | < 30 | < 30 | 51.6 | 53 | < 30 | < 30 | 38.1 | < 30 | < 30 | < 30 | < 30 |  |
